According to ChEMBL document CHEMBL4422632, “Design of Novel Inhibitors of Human Thymidine Phosphorylase: Synthesis, Enzyme Inhibition, in Vitro Toxicity, and Impact on Human Glioblastoma Cancer” (J Med Chem, 2019):
Activity calls are given as the source filed them. The calls are words filed in the database; no cut-off is given here.

How the values were obtained:
[1] = biological target: T1, Thymidine phosphorylase (Homo sapiens, UniProt P19971); assay: Inhibition of recombinant human thymidine phosphorylase expressed in Escherichia coli Rosetta (DE3) cells using thymidine as substrate after 1 min by UV/visible spectrophotometry
T1 sequence (P19971 whole entry): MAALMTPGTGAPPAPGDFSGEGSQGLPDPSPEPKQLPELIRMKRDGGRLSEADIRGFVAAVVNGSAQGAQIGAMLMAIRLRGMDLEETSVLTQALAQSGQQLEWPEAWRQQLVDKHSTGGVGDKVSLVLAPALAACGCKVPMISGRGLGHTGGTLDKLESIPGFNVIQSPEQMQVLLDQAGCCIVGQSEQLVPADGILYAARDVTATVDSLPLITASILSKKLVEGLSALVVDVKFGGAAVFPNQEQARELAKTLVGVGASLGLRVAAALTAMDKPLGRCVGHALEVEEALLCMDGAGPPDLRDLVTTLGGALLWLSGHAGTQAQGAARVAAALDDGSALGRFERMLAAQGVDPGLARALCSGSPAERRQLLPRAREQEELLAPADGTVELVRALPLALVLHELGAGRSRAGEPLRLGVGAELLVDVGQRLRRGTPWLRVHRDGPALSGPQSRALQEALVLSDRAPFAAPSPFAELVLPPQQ

[2] = system: U-87 MG; assay: Antitumor activity against human U87MG cells xenografted in BALB/c nude mouse assessed as tumor growth inhibition 50 mg/kg/day, ip administered for 14 days; format: functional, organism-based; settings: U-87MG ATCC
In short: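 5 x 10⁵ U-87 MG cells implanted subcutaneously in right flank of male BALB/c nude mice; at about 50 mm³, randomized to saline or ip 50 mg/kg/day, with temozolomide 50 mg/kg/day in the combination arm, for 14 days. Relative tumor volume = volume on day / day 0; TGI on day 14 = [1 − RTV treated/RTV control] x 100. Two-way ANOVA with Bonferroni.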

[3] = Toxicity in nude BALB/c mouse xenografted with human U87MG cells assessed as reduction in body weight at 50 mg/kg, […]; format: organism-based; parameters: scale not given: the % may be the effect or the level left; settings: in vivo, ip, 120 h
[4] = system: U-87 MG; assay: Anti-angiogenic activity in tumor of human U87MG cells xenografted in nude BALB/c mouse assessed as reduction in VEGF staining at 50 mg/kg, ip administered for 14 days by immunohistochemistry; format: functional, organism-based; settings: U-87MG ATCC
In short: (§1)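 Male nude mice bearing subcutaneous right-flank xenografts of 5 x 10⁵ U-87 MG cells; dosing began at about 50 mm³ tumors, ip daily for 14 days. Tumors formalin-fixed, paraffin sections 3 µm; citrate pH 6 antigen retrieval at 95-98 °C; primary antibody overnight at 4 °C, HRP secondary, DAB. Positive area quantified by optical density at x200, 4 images per tumor; mean ± SEM, one-way ANOVA with Dunnett.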

[5] = system: U-87 MG; assay: Anti-angiogenic activity in tumor of human U87MG cells xenografted in nude BALB/c mouse assessed as reduction in number of blood vessels at 50 mg/kg, ip administered for 14 days by hematoxylin and eosin-staining based light microscopy; format: functional, organism-based; settings: U-87MG ATCC
In short: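 U-87 MG flank xenografts (5 x 10⁵ cells) in male nude mice; ip treatment daily from about 50 mm³ for 14 days, with temozolomide at 50 mg/kg/day in the co-treatment arm. Vessel density counted on HE-stained 3 µm sections by hot-spot method, mean of four fields per tumor at x200, avoiding gross haemorrhage. One-way ANOVA/Dunnett.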

[6] = system: U-87 MG; assay: Anti-angiogenic activity in tumor of human U87MG cells xenografted in nude BALB/c mouse assessed as reduction in CD31 staining at 50 mg/kg, ip administered for 14 days by immunohistochemistry; format: functional, organism-based; settings: U-87MG ATCC; in short: as §1
[7] = system: U-87 MG; assay: In-vivo inhibition of cell proliferation in human U87MG cells xenografted in BALB/c nude mouse at 50 mg/kg, ip after 14 days by Ki-67b-staining based assay; format: functional, organism-based; settings: U-87MG ATCC
In short: (§2)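 Male BALB/c nude mice implanted subcutaneously with 5 x 10⁵ U-87 MG cells in the right flank. Treated IP at 50 mg/kg/day for 14 days, with saline controls, starting once tumors reached about 50 mm³. Tumors fixed in formaldehyde and cut at 3 µm. Citrate pH 6 antigen retrieval.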

[8] = system: U-87 MG; assay: Induction of apoptosis in human U87MG cells xenografted in BALB/c nude mouse assessed as caspase-3 levels at 50 mg/kg, ip after 14 days by immunohistochemistry; format: functional, organism-based; settings: U-87MG ATCC; in short: as §2

| Compound | IC50 [1] | TGI [2] | Activity [3] | Activity [4] | Activity [5] | Activity [6] | inhibition [7] | Activity [8] |
| --- | --- | --- | --- | --- | --- | --- | --- | --- |
| O=c1[nH]c(CNCC(O)CO)c(Br)c(=O)[nH]1 (centres undefined) | > 100 µM |  |  |  |  |  |  |  |
| CCCN(CCC)Cc1[nH]c(=O)[nH]c(=O)c1I | > 100 µM |  |  |  |  |  |  |  |
| Cn1nnc2c(C(N)=O)ncn2c1=O [TEMOZOLOMIDE] |  | Active | < 20% | inactive | inactive | inactive | inactive | inactive |
